Calls of active or inactive are those of the source. The calls are words filed in the database; no cut-off is given here.
Assays:
Plasmodium berghei [1] = assay: Antimalarial activity against Plasmodium berghei ANKA infected in NMRI mice (Mus musculus) assessed as mean survival time at 3 times 60 mg/kg, perorally; format: functional, organism-based; design: dose 60 mg/kg
Plasmodium berghei [2] = assay: Antimalarial activity against Plasmodium berghei ANKA infected in NMRI mice (Mus musculus) assessed as reduction in parasitemia at 100 mg/kg, perorally administered as single dose measured on day 3 postinfection; format: functional; design: scale not given: the % may be the effect or the level left; conditions: route oral
Method in brief: (§1)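 P. berghei ANKA given intravenously to groups of 5 female NMRI mice (20–22 g): 0.2 ml of 1 × 10^8 parasitized erythrocytes/ml from a donor mouse. Oral dosing in 0.5% carboxymethyl cellulose. Parasitemia counted by microscopy. Activity is the control-minus-treated parasitemia difference, expressed as percent of untreated controls.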

Plasmodium berghei [3] = assay: Antimalarial activity against Plasmodium berghei ANKA infected in NMRI mice (Mus musculus) assessed as cure rate at 60 mg/kg, perorally administered as single dose […]; format: functional; conditions: route oral
Method in brief: (§2)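 Female NMRI mice (20–22 g), 5 per group, infected intravenously with 0.2 ml of 1 × 10^8 parasitized erythrocytes/ml from a fresh donor mouse. Compound suspended in 0.5% carboxymethyl cellulose and given orally. Survival followed to day 30 post-infection; an animal was scored cured if it survived to day 30 without parasites.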

[4] = Tmax in CD-1 mouse at 25 mg/kg, po; format: ADME, organism-based; design: dose 25 mg/kg, route oral; conditions: in vivo
Method in brief: (§3)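 Mice dosed with 25 mg/kg p.o. as a 2.5 mg/ml suspension in 0.5% CMC, or with 5 mg/kg i.v. at 1 mg/ml in 10% NMP, 30% PEG 400 and 60% of 10% vitamin E-TPGS. Blood sampled at several time points. Plasma extracted with acidified acetonitrile (8:1) and quantified by LC-MS, LLOQ 12 ng/ml.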

Plasmodium berghei [5] = assay: Antimalarial activity against Plasmodium berghei ANKA infected in NMRI mice (Mus musculus) assessed as reduction in parasitemia at 3 times 30 mg/kg, perorally measured on day 3 postinfection; format: functional; design: scale not given: the % may be the effect or the level left; conditions: route oral; method in brief: as §1
Plasmodium berghei [6] = assay: Antimalarial activity against Plasmodium berghei ANKA infected in NMRI mice (Mus musculus) assessed as reduction in parasitemia at 10 mg/kg, perorally administered as single dose measured on day 3 postinfection; format: functional; design: scale not given: the % may be the effect or the level left; conditions: route oral; method in brief: as §1
Plasmodium berghei [7] = assay: Antimalarial activity against Plasmodium berghei ANKA infected in NMRI mice (Mus musculus) assessed as mean survival time at 3 times 100 mg/kg, perorally; format: functional, organism-based; design: dose 100 mg/kg
Plasmodium falciparum = assay: Antimalarial activity against pyrimethamine-resistant Plasmodium falciparum clinical isolate harboring S108N, N51I, C59R mutation in DHFR assessed as decrease in parasitaemia; format: functional, organism-based
Method in brief: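 P. falciparum grown in RPMI 1640 with 10% (v/v) human serum, 25 mM bicarbonate, 2 mM glutamine, 25 mM HEPES, 5 nM para-aminobenzoic acid and 23 nM folic acid. Parasites exposed to a concentration series. Read-out is [3H]hypoxanthine incorporation into nucleic acid. IC50 taken from non-linear regression of the dose–response curve.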

Plasmodium berghei [8] = assay: Antimalarial activity against Plasmodium berghei ANKA infected in NMRI mice (Mus musculus) assessed as mean survival time at 3 times 30 mg/kg, perorally; format: functional; conditions: route oral
Method in brief: (§4)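 Infection: 5 female NMRI mice (20–22 g) per group, inoculated intravenously with 0.2 ml of donor blood at 1 × 10^8 parasitized erythrocytes/ml. Oral administration in 0.5% carboxymethyl cellulose. Survival time recorded up to 30 days after infection and averaged per group.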

[9] = Half life in CD-1 mouse at 25 mg/kg, po; format: ADME, organism-based; design: dose 25 mg/kg, route oral; conditions: in vivo; method in brief: as §3
Rattus norvegicus [10] = assay: Toxicity in Wistar rat assessed as occurrence of massive bone marrow atrophy at => 50 mg/kg, po after 2 weeks; format: organism-based; design: dose 50 mg/kg, route oral; conditions: in vivo, 336 h
Method in brief: (§5)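 Male Wistar rats, about 10 weeks old (254–292 g), 5 per group, gavaged daily with 50, 150 or 500 mg/kg/day. Vehicle was 10% of 1% aqueous Solutol HS15 plus 90% of 0.5% aqueous methylcellulose; exploratory 2-week design. Clinical observations, body weight, food intake, hematology, clinical chemistry and gross pathology recorded. Histopathology covered gross lesions and selected organs in the control and low-dose groups.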

[11] = Tmax in Wistar rat at 25 mg/kg, po; format: ADME, organism-based; design: dose 25 mg/kg, route oral; conditions: in vivo
Method in brief: (§6)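 Rats dosed with 25 mg/kg p.o. as a 2.5 mg/ml suspension in 0.5% CMC, or with 5 mg/kg i.v. at 1 mg/ml in 10% NMP, 30% PEG 400 and 60% of 10% vitamin E-TPGS. Plasma sampled over time, extracted with acidified acetonitrile (8:1) and quantified by LC-MS, LLOQ 12 ng/ml.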

Plasmodium berghei [12] = assay: Antimalarial activity against Plasmodium berghei ANKA infected in NMRI mice (Mus musculus) assessed as survival rate at 60 mg/kg, perorally administered as single dose; format: functional; conditions: route oral; method in brief: as §4
Plasmodium berghei [13] = assay: Antimalarial activity against Plasmodium berghei ANKA infected in NMRI mice (Mus musculus) assessed as cure rate at 3 times 30 mg/kg, perorally measured […]; format: functional; conditions: route oral; method in brief: as §2
Plasmodium berghei [14] = assay: Antimalarial activity against Plasmodium berghei ANKA infected in NMRI mice (Mus musculus) assessed as cure rate at 3 times 100 mg/kg, perorally measured on […]; format: functional; conditions: route oral; method in brief: as §2
Plasmodium berghei [15] = assay: Antimalarial activity against Plasmodium berghei ANKA infected in NMRI mice (Mus musculus) assessed as survival rate at 100 mg/kg, perorally administered as single dose; format: functional; conditions: route oral; method in brief: as §4
Plasmodium berghei [16] = assay: Antimalarial activity against Plasmodium berghei ANKA infected in NMRI mice (Mus musculus) assessed as reduction in parasitemia at 60 mg/kg, perorally administered as single dose measured on day 3 postinfection; format: functional; design: scale not given: the % may be the effect or the level left; conditions: route oral; method in brief: as §1
Rattus norvegicus [17] = assay: Toxicity in Wistar rat assessed as occurrence of inflammatory changes in gastric tract at => 50 mg/kg, po after 2 weeks; format: organism-based, Stomach; design: dose 50 mg/kg, route oral; conditions: in vivo, 336 h; method in brief: as §5
Plasmodium berghei [18] = assay: Antimalarial activity against Plasmodium berghei ANKA infected in NMRI mice (Mus musculus) assessed as survival rate at 10 mg/kg, perorally administered as single dose; format: functional; conditions: route oral; method in brief: as §4
Plasmodium berghei [19] = assay: Antimalarial activity against Plasmodium berghei ANKA infected in NMRI mice (Mus musculus) assessed as reduction in parasitemia at 30 mg/kg, perorally administered as single dose measured on day 3 postinfection; format: functional; design: scale not given: the % may be the effect or the level left; conditions: route oral; method in brief: as §1
[20] = Half life in Wistar rat at 5 mg/kg, iv; format: ADME, organism-based; design: dose 5 mg/kg, route intravenous; conditions: in vivo; method in brief: as §6
Mus musculus [21] = assay: Toxicity in NMRI mice (Mus musculus) infected with Plasmodium berghei ANKA at 30 mg/kg, perorally administered as single dose measured up to 30 days postinfection; format: organism-based; design: dose 30 mg/kg, route oral; conditions: in vivo, po, 720 h
[22] = Cmax in CD-1 mouse at 25 mg/kg, po; format: ADME, organism-based; design: dose 25 mg/kg, route oral; conditions: in vivo; method in brief: as §3
[23] = Binding affinity to recombinant Plasmodium falciparum V1/S DHFR S108N, N51I, C59R, I164L mutant by competitive binding assay; design: species or system V1S
Rattus norvegicus [24] = assay: Toxicity in Wistar rat assessed as occurrence of bone marrow degeneration at => 50 mg/kg, po after 2 weeks; format: organism-based; design: dose 50 mg/kg, route oral; conditions: in vivo, 336 h; method in brief: as §5
Plasmodium berghei [25] = assay: Antimalarial activity against Plasmodium berghei ANKA infected in NMRI mice (Mus musculus) assessed as cure rate at 30 mg/kg, perorally administered as single dose […]; format: functional; conditions: route oral; method in brief: as §2
Mus musculus [26] = assay: Toxicity in NMRI mice (Mus musculus) infected with Plasmodium berghei ANKA at 3 times 30 mg/kg, perorally measured up to 30 days postinfection; format: organism-based; design: dose 30 mg/kg, route oral; conditions: in vivo, po, 720 h
[27] = Half life in Wistar rat at 25 mg/kg, po; format: ADME, organism-based; design: dose 25 mg/kg, route oral; conditions: in vivo; method in brief: as §6

For `COc1ccc(OC)c(CNc2ccc3nc(N)nc(N)c3c2Cl)c1`, which Activity (Plasmodium berghei [1]) is on record?
Its Activity is “inactive”.

And the Activity (Plasmodium berghei [2])?
Its Activity is greater than 99.99%.

What about the Activity (Plasmodium berghei [3]) of the same compound?
The Activity was 0%.

What about the Tmax [4] of the same compound?
Its Tmax is 4 h.

What about the Activity (Plasmodium berghei [5]) of the same compound?
Its Activity is greater than 99.99%.

What about the Activity (Plasmodium berghei [6]) of the same compound?
The Activity was 59%.

What about the Activity (Plasmodium berghei [7]) of the same compound?
The Activity was “inactive”.

What about the IC50 (Plasmodium falciparum) of the same compound?
The IC50 was 11.7 nM.

What about the Survival (Plasmodium berghei [8]) of the same compound?
The Survival was 28.4 days.

And the half-life [9]?
The half-life was 4.84 h.

And the Activity (Rattus norvegicus [10])?
The Activity was “Toxic”.

And the Tmax [11]?
The Tmax was 4 h.

What about the Survival (Plasmodium berghei [12]) of the same compound?
The Survival was 12 days.

And the Activity (Plasmodium berghei [13])?
Its Activity is 80%.

And the Activity (Plasmodium berghei [14])?
The Activity was 20%.

And the Survival (Plasmodium berghei [15])?
Its Survival is 23.4 days.

What about the Activity (Plasmodium berghei [16]) of the same compound?
The Activity was greater than 99.99%.

And the Activity (Rattus norvegicus [17])?
The Activity was “Toxic”.

What about the Survival (Plasmodium berghei [18]) of the same compound?
The Survival was 6 days.

What about the Activity (Plasmodium berghei [19]) of the same compound?
Its Activity is greater than 99.99%.

What about the half-life [20] of the same compound?
The half-life was 3.5 h.

What about the Activity (Mus musculus [21]) of the same compound?
The Activity was 0%.

What about the Cmax [22] of the same compound?
The Cmax was 5.1 µM.

And the Ki [23]?
The Ki was 0.58 nM.

What about the Activity (Rattus norvegicus [24]) of the same compound?
Its Activity is “Toxic”.

What about the Activity (Plasmodium berghei [25]) of the same compound?
Its Activity is 0%.

And the Activity (Mus musculus [26])?
The Activity was 0%.

And the half-life [27]?
Its half-life is 9.3 h.

Source: ChEMBL document CHEMBL1255487, “Preclinical evaluation of the antifolate QN254, 5-chloro- N'6'-(2,5-dimethoxy-benzyl)-quinazoline-2,4,6-triamine, as an antimalarial drug candidate” (Antimicrob Agents Chemother, 2010)
